Experimental data as given in ChEMBL document CHEMBL2029242 (J Med Chem, 2012).

Columns and labels:
[1] = target: T1, Serine/threonine-protein kinase B-raf (Homo sapiens, UniProt P15056, V600E)
[2] = target: T1, Serine/threonine-protein kinase B-raf; remark: listed apart in the source
[3] = test system: A-375; test: Cytotoxicity against human A375 cells expressing BRAF V600E mutant after 72 hrs by cell titer blue assay; assay type: functional, cell-based; conditions: A-375, 72 h
How it was run: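 Cells were grown in ATCC-recommended media and kept overnight in 0.5% serum. They were then exposed to compound for 72 h, and Cell Titer Blue was added for 3 h. EC50 came from fluorometric concentration−response curves, run in duplicate and repeated at least once.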

[4] = Tmax in Sprague-Dawley rat at 10 mg/kg, po; assay type: ADME, organism-based; parameters: dose 10 mg/kg, route oral; conditions: in vivo
How it was run: (§1)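 Male Sprague-Dawley rats (250–350 g, jugular-catheterized) received a single dose either iv at 1 mg/kg in 3:1 PEG400/water (n = 2) or po at 10 mg/kg in Pharmatek #6 (n = 3). Plasma was sampled at 5 min (iv only), 15 and 30 min, and 1, 2, 4, 6 and 24 h. Samples were analyzed by LC-MS/MS after acetonitrile precipitation. Parameters came from noncompartmental linear-trapezoidal analysis of individual animals.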

[5] = AUC (infinity) in Sprague-Dawley rat at 10 mg/kg, po; assay type: ADME, organism-based; parameters: time infinity, dose 10 mg/kg, route oral; conditions: plasma
How it was run: (§2)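 Single-dose PK. Rats: male Sprague−Dawley, jugular-catheterized, 1 mg/kg iv in 3:1 PEG400/water (n = 2) and 10 mg/kg po in Pharmatek #6 (n = 3). Female athymic nude mice: 100 mg/kg po in Pharmatek #6 (n = 3). Beagle dogs and male cynomolgus monkeys (n = 3): crossover, 1 mg/kg iv and 10 mg/kg po in 22% HPβCD, overnight fast. Plasma LC-MS/MS to 24 h; noncompartmental parameters, mean ± SD.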

[6] = Cmax in Sprague-Dawley rat at 10 mg/kg, po; assay type: ADME, organism-based; parameters: dose 10 mg/kg, route oral; conditions: in vivo
How it was run: as §2

[7] = Stability in rat liver microsomes assessed as compound remaining at 1 uM after 60 mins; assay type: ADME, Microsome; conditions: read-out: Stability
How it was run: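 Pooled liver microsomes (0.5 mg/mL) were premixed with 0.1 M phosphate buffer pH 7.4, 6.5 mM MgCl2 and test compound (1 μM final, 0.2% DMSO). NADPH (1 mM) started the reaction at 37 °C, in duplicate. Minus-NADPH and testosterone controls were included. Aliquots were taken at 0, 5, 15, 30 and 60 min and quenched in acetonitrile containing internal standard.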

[8] = Oral bioavailability in Sprague-Dawley rat at 10 mg/kg; assay type: ADME, organism-based; conditions: in vivo
How it was run: as §1

[9] = Volume of distribution in Sprague-Dawley rat at 1 mg/kg, iv and 10 mg/kg, po; assay type: ADME, organism-based; conditions: in vivo
How it was run: as §1

[10] = Clearance in Sprague-Dawley rat at 1 mg/kg, iv and 10 mg/kg, po; assay type: ADME, organism-based; conditions: in vivo
How it was run: as §2

[11] = Terminal half life in Sprague-Dawley rat at 1 mg/kg, iv and 10 mg/kg, po; assay type: ADME, organism-based; conditions: in vivo, read-out: beta t1/2 (converted)
How it was run: as §1

T1 sequence (P15056 2-766 V600E limits assumed): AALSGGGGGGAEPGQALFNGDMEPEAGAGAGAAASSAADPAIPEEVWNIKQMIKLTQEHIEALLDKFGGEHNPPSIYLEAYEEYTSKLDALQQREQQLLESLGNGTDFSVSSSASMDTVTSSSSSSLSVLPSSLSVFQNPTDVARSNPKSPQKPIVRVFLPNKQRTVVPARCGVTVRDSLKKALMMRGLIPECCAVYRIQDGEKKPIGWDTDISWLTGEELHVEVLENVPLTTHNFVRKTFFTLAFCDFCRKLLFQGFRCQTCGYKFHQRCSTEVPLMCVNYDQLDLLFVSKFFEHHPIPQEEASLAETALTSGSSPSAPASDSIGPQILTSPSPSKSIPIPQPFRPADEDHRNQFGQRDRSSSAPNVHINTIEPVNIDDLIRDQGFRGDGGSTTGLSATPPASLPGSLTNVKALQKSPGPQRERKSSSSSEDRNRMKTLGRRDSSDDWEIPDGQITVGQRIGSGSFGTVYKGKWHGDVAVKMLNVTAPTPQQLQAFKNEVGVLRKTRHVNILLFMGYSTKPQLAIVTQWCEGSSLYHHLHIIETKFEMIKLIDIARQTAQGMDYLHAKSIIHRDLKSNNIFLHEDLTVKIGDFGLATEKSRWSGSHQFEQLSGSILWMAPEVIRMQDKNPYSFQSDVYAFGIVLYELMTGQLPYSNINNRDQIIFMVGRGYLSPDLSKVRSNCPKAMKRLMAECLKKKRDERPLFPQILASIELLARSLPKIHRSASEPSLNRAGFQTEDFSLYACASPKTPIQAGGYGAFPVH

Compound	Kd [1] [µM]	IC50 [2] [µM]	IC50 [3] [µM]	Tmax [4] [h]	AUC(0-inf) [5] [µM·h]	Cmax [6] [µM]	remaining at 1 h, 1 µM [7] [%]	bioavailability [8] [%]	Vd [9] [L/kg]	clearance [10] [mL/min/kg]	half-life [11] [h]
COc1cc2ncnc(Oc3cccc(NC(=O)Nc4cc(C(C)(C)C(F)(F)F)nn4-c4ccccc4)c3)c2cc1OC	0.271	0.062									
COc1cc2ncnc(Oc3cccc(NC(=O)Nc4cc(C5(C(F)(F)F)CC5)on4)c3)c2cc1OC	0.027	0.183	0.117								
COc1cc2ncnc(Oc3cccc(NC(=O)Nc4cc(C)on4)c3)c2cc1OC	0.678	> 15	> 15								
COc1cc2ncnc(Oc3cccc(NC(=O)Nc4cc(C(C)(C)C(F)(F)F)no4)c3)c2cc1OC	0.066	0.174	0.549	1.7	40.7	4.7					
COc1cc2ncnc(Sc3cccc(NC(=O)Nc4cc(C(C)(C)C(F)(F)F)on4)c3)c2cc1OC	0.074	0.142	> 15								
COc1cc2ncnc(Oc3cccc(NC(=O)Nc4cc(C(C)(C)C)on4)c3)c2cc1OC			0.328	0.8	17	11	46	49	0.5	7.3	19.2
COc1cc2ncnc(Oc3cccc(NC(=O)Nc4cc(C(C)(C)F)on4)c3)c2cc1OC	0.029	0.276	0.493	2	127	21.1	92	100	0.5	2.9	3.5
COc1cc2ncnc(Oc3cccc(NC(=O)Nc4cc(C(C)(C)C)nn4-c4ccccc4)c3)c2cc1OC	0.295	0.021		1.3	25.9	6.7		33	0.3	3.1	4.2
COc1cc2ncnc(Oc3cccc(NC(=O)Nc4cc(C(C)(C)C)no4)c3)c2cc1OC				0.8	1.9	0.7	51	6	1	9.8	8.2
COc1cc2ncnc(Sc3cccc(NC(=O)Nc4cc(C5(C(F)(F)F)CC5)on4)c3)c2cc1OC	0.031	0.469	0.222								
COc1cc2ncnc(Oc3cccc(NC(=O)Nc4cc(C(C)(C)CO)on4)c3)c2cc1OC	0.049	0.649	> 15								
COc1cc2ncnc(Sc3cccc(NC(=O)Nc4cc(C(C)(C)F)no4)c3)c2cc1OC	0.039	0.084	1.47								
COc1cc2ncnc(Oc3cccc(NC(=O)Nc4cnn(C(C)(C)C)c4)c3)c2cc1OC	0.075	1.13	> 15								
COc1cc2ncnc(Oc3cccc(NC(=O)Nc4cc(C(F)(F)F)no4)c3)c2cc1OC	0.078	2.23	5.15								
COc1cc2ncnc(Oc3cccc(NC(=O)Nc4cc(C(C)(C)C#N)no4)c3)c2cc1OC	0.048	0.332	6.16								
COc1cc2ncnc(Oc3cccc(NC(=O)Nc4cc(-c5ccccc5)no4)c3)c2cc1OC	1.45	> 15	7.07								
COc1cc2ncnc(Oc3cccc(NC(=O)Nc4cc(C(C)(C)C)nn4C)c3)c2cc1OC	0.087	0.336	4.27								
COc1cc2ncnc(Oc3cccc(NC(=O)Nc4cc(C(C)(C)C)nn4CC(C)C)c3)c2cc1OC	0.101	0.681	1.16								

Compound	Kd [1] [µM]	IC50 [2] [µM]	IC50 [3] [µM]	Tmax [4] [h]	AUC(0-inf) [5] [µM·h]	Cmax [6] [µM]	remaining at 1 h, 1 µM [7] [%]	bioavailability [8] [%]	Vd [9] [L/kg]	clearance [10] [mL/min/kg]	half-life [11] [h]
COc1cc2ncnc(Oc3cccc(NC(=O)Nc4cc(C(C)(C)C)nn4C4CCCCC4)c3)c2cc1OC	0.174	> 1.67	> 15								
COc1cc2ncnc(Oc3cccc(NC(=O)Nc4cccc(C(C)(C)C)c4)c3)c2cc1OC			1.77								
COc1cc2ncnc(Oc3cccc(NC(=O)Nc4cc(C(C)(F)F)no4)c3)c2cc1OC	0.076	0.645	0.694								
COc1cc2ncnc(Oc3cccc(NC(=O)Nc4cc(C5CCCC5)on4)c3)c2cc1OC	0.037	0.134	0.488								
COc1cc2ncnc(Oc3cccc(NC(=O)Nc4cc(C(C)(C)C)nn4C(C)C)c3)c2cc1OC	0.085	0.505	0.543								
COc1cc2ncnc(Oc3cccc(NC(=O)Nc4cc(C5(C(F)(F)F)CCC5)no4)c3)c2cc1OC	0.129	0.308	2.24								
COc1cc2ncnc(Oc3cccc(NC(=O)Nc4cc(C(C)(CF)CF)on4)c3)c2cc1OC	0.045	0.109	0.145								
COc1cc2ncnc(Oc3cccc(NC(=O)Nc4cc(C5CCCC5)no4)c3)c2cc1OC	0.122	1.13	4.38								
COCC(C)(C)c1cc(NC(=O)Nc2cccc(Oc3ncnc4cc(OC)c(OC)cc34)c2)no1	0.151	0.324	1.55								
COc1cc2ncnc(Oc3cccc(NC(=O)Nc4cc(C(C)(C)F)no4)c3)c2cc1OC	0.044	0.155	0.125	2	42	7.9	82	48	0.6	4	4.7
COc1cc2ncnc(Oc3cccc(NC(=O)Nc4cc(C(C)(C)C)nn4Cc4ccccc4)c3)c2cc1OC	0.175	0.48	1.87								
COc1cc2ncnc(Oc3cccc(NC(=O)Nc4cc(C(C)(CF)CF)no4)c3)c2cc1OC	0.132	0.339	1.99								
COc1cc2ncnc(Oc3cccc(NC(=O)Nc4cc(C(C)C)on4)c3)c2cc1OC	0.019	0.355	0.527								
COc1cc2ncnc(Oc3cccc(NC(=O)Nc4cc(C(C)C)no4)c3)c2cc1OC	0.031	0.34	2.96								
COc1cc2ncnc(Sc3cccc(NC(=O)Nc4cc(C(C)(CF)CF)on4)c3)c2cc1OC	0.05	0.093	0.223								
COc1cc2ncnc(Oc3cccc(NC(=O)Nc4cc(-c5ccccc5)on4)c3)c2cc1OC	0.136	0.956	> 15								
COc1cc2ncnc(Oc3cccc(NC(=O)Nc4ccc(C(C)(C)C)cc4)c3)c2cc1OC			3.49								
